Consider 1 compound from ChEMBL document CHEMBL4049428, “Exploring Derivatives of Quinazoline Alkaloid l-Vasicine as Cap Groups in the Design and Biological Mechanistic Evaluation of Novel Antitumor Histone Deacetylase Inhibitors” (J Med Chem, 2017).

The species named for assay [1] is Homo sapiens. In words: Inhibition of HDAC in human MOLT4 cells assessed as increase in acetylated H4K5 levels after 48 hrs by Western blot analysis. Type of assay: cell-based. The method in brief: (§1)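 Cells seeded 2-4 h, treated 48 h with graded compound concentrations (SAHA control); histones acid-extracted (HEPES pH 9 buffer, 0.2 N HCl, 1 h on ice), Bradford-normalised, resolved on 18% SDS gels, blotted to PVDF, probed for acetyl-H3K18 and acetyl-H4K5 with H3 and β-actin loading controls; ECL detection.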
For orientation: In western blotting, separated proteins are transferred to a membrane and probed.

The target of another assay is Histone deacetylase 8 (Homo sapiens, UniProt Q9BY41). Put plainly: Inhibition of HDAC 8 in human HeLa nuclear extract using fluorogenic HDAC class 2A substrate measured after 60 mins by fluorometric analysis.
In assay [2] the test system is MOLT-4. In words: Induction of mitochondrial membrane potential loss in human MOLT4 cells at 0.125 uM measured after 48 hrs by Rh123 dye-based flow cytometric analysis (reference value: 9.6%). Type of assay: functional. The method in brief: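 Cells seeded in 6-well plates 2-4 h, then 48 h with compound; Rh-123 1 µM added for the final half hour; cells centrifuged, washed twice in PBS, resuspended in PBS, and Ψm loss quantified by flow cytometry as percentage of cells.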
On the technique in general: Flow cytometry measures light scatter and fluorescence of single cells or particles in a stream.

In another assay the test system is THP-1. Put plainly: Antimigratory activity in human THP1 cells at 10 uM after 48 hrs by wound healing assay. It is filed as functional, cell-based. The method, boiled down: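 THP-1 cells seeded at high density, attached overnight; monolayer scratched with a pipette tip, debris removed by PBS washes, then test compound added after wounding. Incubated 48 h under standard culture conditions (37°C, 5% CO2); wound images taken at various intervals from time zero.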

Another assay relates to Caco-2. Put plainly: Cytotoxicity against human Caco2 cells assessed as growth inhibition after 48 hrs by MTT assay. To be noted: Caco-2, 48 h. Type of assay: functional, cell-based. (Formazan colour is commonly taken as a measure of viable cells.)
Assay [3] is filed under the species Homo sapiens. In words: Inhibition of HDAC in human HL60 cells assessed as increase in acetylated H3K18 levels after 48 hrs by Western blot analysis. Type of assay: cell-based. The method in brief:
as §1

For assay [4], the system named is HL-60. In words: Cytotoxicity against human HL60 cells assessed as growth inhibition at 10 uM after 48 hrs by MTT assay. It is filed as functional. To be noted: HL-60, 48 h, read-out: GI. The method, boiled down:
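MTT assay, 48 h exposure; adherent lines seeded 12 h and suspension lines 4 h before compound. Media: RPMI-1640/10% FCS (THP-1, HL-60, Colo-205, Caco-2, A549), DMEM/10% FCS (A549, MIAPaCa-2, MCF-7). MTT 4 h, formazan dissolved in DMSO, absorbance 570 nm. Mean ± S.D of three experiments in triplicate; SAHA 5 µM reference.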

The test system of the next assay is MCF7. Put plainly: Cytotoxicity against human MCF7 cells assessed as growth inhibition after 48 hrs by MTT assay. It is filed as functional, cell-based. Conditions: MCF7, 48 h.
Assay [5] deals with HL-60. In words: Induction of DNA damage in human HL60 cells by comet assay. It is filed as functional, cell-based. The method in brief: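 Alkaline comet assay on HL-60 cells in 0.5% low-melting agarose; lysis 2 h cold (2.5 M NaCl, 100 mM Na2EDTA, 10 mM Tris, pH 10, plus 1% Triton X-100); electrophoresis pH>13, 24 V, 300 mA, 40 min; neutralised pH 7.5, ethidium bromide stained; about 100 cells scored by image analysis, dim light.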

The subject of assay [6] is MOLT-4. In words: Cytotoxicity against human MOLT4 cells assessed as growth inhibition after 48 hrs by MTT assay. It is filed as functional, cell-based. Conditions: MOLT-4, 48 h.

SMILES strings stand for the structures. pIC50: −log10 of the molar value. The source made the active and inactive calls. The rule behind the calls is not given here.

Sequence of Histone deacetylase 8 (Q9BY41 whole entry): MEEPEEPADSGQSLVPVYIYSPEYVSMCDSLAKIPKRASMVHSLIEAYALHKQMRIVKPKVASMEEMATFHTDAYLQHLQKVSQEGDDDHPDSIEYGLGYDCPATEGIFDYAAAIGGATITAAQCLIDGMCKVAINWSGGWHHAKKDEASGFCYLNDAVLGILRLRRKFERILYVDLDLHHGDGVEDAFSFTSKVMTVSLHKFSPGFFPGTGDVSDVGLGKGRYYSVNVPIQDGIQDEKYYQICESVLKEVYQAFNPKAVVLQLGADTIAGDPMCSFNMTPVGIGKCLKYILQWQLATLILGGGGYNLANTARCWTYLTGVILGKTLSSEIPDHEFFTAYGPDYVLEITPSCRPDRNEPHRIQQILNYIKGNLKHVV

The term pIC50 denotes the negative decadic logarithm of the IC50, by convention in mol/L. Regarding `O=C(CCCCCCC(=O)Nc1ccccc1CN1CC[C@H](O)C1)NO`, the inhibition result in the assay filed under Homo sapiens [1] and in the assay listed under Homo sapiens [3] was “Dose-dependent effect” in each case. The pIC50 was 6.68 on Histone deacetylase 8, 5.22 in the assay with Caco-2, 5.82 with MCF7 and 6.09 in the assay with MOLT-4 [6]. In addition, the Activity in the assay with MOLT-4 [2] is 2.4%; in the assay on HL-60 [5], “Dose-dependent effect”. Besides, in the assay on THP-1, the outcome was Active. In addition, the inhibition of growth at 10 µM in the assay with HL-60 [4] was 95%.
